Compound activity deposited in PubChem BioAssay by several laboratories.
Only some compounds are listed: those with a hit (about 2% of all), similar ones and a draw of the others.
eIF4H FP inh – human eIF4H binding inhibitors, primary screen, translation initiation inhibitor project, biochemical, uHTS, fluorescence polarization; inhibition, % at 35 µM; Eukaryotic translation initiation factor 4H (Homo sapiens), Q15056; hit rate 0.94% among 290,000; eIF4H fluorescence polarization binding assay;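 further: calls also rest on retests at 20 µM and on dose response follow-up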
PABP1 MLLE inh – inhibitors of PABP1 MLLE–PAM2 peptide binding, primary screen, biochemical, fluorescence polarization, FITC-PAM2, GST-MLLE | hit rate 0.36% among 360,000 | AID 588489, 2011 | inhibition, % at 20 µM | Polyadenylate-binding protein 1 (Homo sapiens), P11940; in the data active means inhibition above about 35%, passing the limit was not always enough;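 further: plate controls were DMSO wells with GST-MLLE for no effect and wells lacking GST-MLLE protein for full effect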
core dimer inh – inhibitors of HCV core protein dimerization, primary screen, biochemical, TR-FRET, high-throughput | inhibition, % at 5 µM | hit rate 0.33% among 300,000 | TR-FRET GST/Flag-core106 dimerization, 1536-well;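 active means inhibition above the mean of all tested compounds plus 3 SD, set per screening campaign, cut at about 45% in these data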
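test system = GST/Flag-tagged HCV core106 proteins | probe or stimulus = Eu donor and XL665 acceptor anti-tag antibodies | times = compound-protein-antibody incubation 4 h at 22.5 °C | signal = TR-FRET, excitation 340 nm, emission 617 and 671 nm | measure = percent inhibition of core106 dimerization signal | controls = wells lacking GST-core106 and wells with excess unlabelled core106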
PABP FP inh – PABP poly(A) RNA binding inhibitors, primary screen, biochemical, fluorescence polarization, uHTS. Polyadenylate-binding protein 1 (Homo sapiens), P11940. inhibition, % at 35 µM. hit rate 1% among 290,000;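 further: calls also rest on retests at 20 µM and on dose response follow-up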
NS3 helicase inh – inhibitors of HCV NS3 helicase, primary screen, biochemical, Cy5 molecular beacon fluorescence. hit rate 0.56% among 290,000. inhibition, % at 10.9 µM. Hepatitis C virus NS3 helicase. NS3 helicase DNA unwinding. AID 1800, 2009;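 active means inhibition above the mean of all tested compounds plus 3 SD, set per campaign, cut at about 35% in these data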;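 further: 0% = DMSO wells and 100% = thioflavine S control wells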
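Compound dosing – single dose, 10.9 µM nominal final, DMSO 0.8% final · System – NS3 helicase fragment of HCV · Buffer or medium – MOPS pH 6.5, MgCl2, DTT, Tween20, BSA · Signal – Cy5 beacon fluorescence read at start and 1 h · Also added – annealed dual-labelled DNA beacon duplex, ATP-started · Schedule – 1 h at 25 °C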
DNA FID counter-1 – compounds displacing fluorescent DNA intercalator, primary screen, artefact control for HCV NS3 helicase inhibitor project, biochemical, FID fluorescence; DNA fluorescent intercalator displacement; hit rate 0.17% among 290,000; inhibition, % at 7.9 µM; AID 1845, 2009; in the data active means inhibition above about 37%;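 further: 0% = vehicle and 100% = reference compound; higher means more ethidium bromide displaced from hairpin DNA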
NS3 hel confirm – HCV NS3 helicase inhibitors, retest, confirmation, biochemical, Cy5 molecular beacon fluorescence, triplicate; hit rate 31% among 1,600; inhibition, % at 10.9 µM; NS3 helicase DNA unwinding; shares compounds with NS3 helicase inh;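 active means inhibition above the mean of all tested compounds plus 3 SD, cutoff set per campaign, cut at about 36% in these data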
DNA FID counter-2 – compounds displacing fluorescent DNA intercalator, artefact control for HCV NS3 helicase inhibitor project, biochemical, FID fluorescence, triplicate; shares compounds with NS3 helicase inh; hit rate 4% among 1,600; DNA fluorescent intercalator displacement; inhibition, % at 7.9 µM; AID 1945, 2009; in the data active means inhibition above about 37%;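 further: 0% = vehicle and 100% = reference compound; higher means more displacement of ethidium bromide from the DNA hairpin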
FID counter DR – compounds displacing fluorescent intercalator from DNA, dose response, counter-screen for HCV NS3 helicase inhibitor project, biochemical, fluorescence. shares compounds with NS3 helicase inh. fluorescent intercalator displacement from DNA. IC50, µM. 120 tested, under 10 active
The depositor's hits bear a star; ? = inconclusive; nt = not tested or not shown. Unless noted, how the calls were made is not given here.

SMILES | eIF4H FP inh | PABP1 MLLE inh | core dimer inh | PABP FP inh | NS3 helicase inh | DNA FID counter-1 | NS3 hel confirm | DNA FID counter-2 | others
O=C(Nc1ncccc1Cl)c1cc2ccccc2o1 | nt | -5.1 | -9.3 | nt | 24.4 | -14.4 | nt | nt
CC1=C(C)Cc2c(OC(=O)c3ccccc3)ccc(OC(=O)c3ccccc3)c2C1 | -2.2 | nt | -7.8 | 6.1 | 17.1 | -7.6 | -10.6 | 0.6
COc1cccc(C(=O)Nc2nnc(S(=O)(=O)Nc3cccc(C)c3)s2)c1 | 6.1 | -7.1 | -5.4 | 8.5 | 45.7* | -12.7 | 19.0 | 11.5
C#CCOCCOCCOCCNc1nc(N2CCN(C(=O)[C@H]([C@@H](C)CC)n3cc([C@@H](N)Cc4ccc(O)cc4)nn3)CC2)nc(N2CCN(C(=O)[C@H](Cc3cc4ccccc4[nH]3)n3cc([C@@H](N)C(C)CC)nn3)CC2)n1 (some centres undefined) | 46.8 | nt | 0.8 | 25.2 | -67.2 | 34.4 | nt | nt
CC(/C=N/n1c(-c2cc(C)[nH]n2)n[nH]c1=S)=C\c1ccco1 | 80.9 | -8.9 | 7.3 | 47.2 | 45.4* | -18.7 | -16.4 | -5.4
Cc1cccc(CN2CCN(C3CN(Cc4ccc(F)cc4)S(=O)(=O)C3)CC2)c1 (centres undefined) | nt | -3.5 | nt | nt | nt | nt | nt | nt
Oc1cccc(C=Nc2cccc3ccccc23)c1O | 64.7* | 35.2 | 10.5 | 41.9* | 46.3* | -2.5 | -1.3 | 14.4
CC1(Oc2ccc(-n3ccnc3)cc2)CCN(Cc2cccn2-c2nccs2)C1 (centres undefined) | nt | 13.7 | nt | nt | nt | nt | nt | nt
CC(/C=C1\SC(=S)N(C(C(=O)O)C(C)C)C1=O)=C\c1ccccc1 (centres undefined) | 7.2 | 29.6 | 23.5 | 4.8 | 36.0* | -21.2 | 68.5* | 27.5
Cc1nnc(SCC2=C(C(=O)O)N3C(=O)C(NC(=O)c4cc(F)c(F)cc4Cl)C3SC2)s1 (centres undefined) | 19.7 | 17.9 | 0.8 | -2.3 | 36.2* | -26.0 | 11.4 | -23.3
O=C(Cn1cc(S(=O)(=O)N2CCCC2)c(S(=O)(=O)N2CCCC2)c1)NCc1ccco1 | 0.4 | -17.1 | -6.0 | 14.3 | 0.6 | -8.7 | nt | nt
O=C(CSc1ccccn1)N1CCNC1=O | nt | -6.8 | nt | nt | nt | nt | nt | nt
COc1ccc(NC(=O)c2ccc(NC3=NC4CS(=O)(=O)CC4S3)cc2)cc1 (centres undefined) | -9.8 | -98.6 | -0.9 | -10.1 | 47.3* | -5.0 | -4.1 | 11.4
CCOc1ccc(/C=C/C(=O)c2cc(Br)ccc(=O)c2O)cc1 | 76.7 | -55.1 | 3.5 | 5.5 | 58.9* | -23.4 | 77.0* | 5.4 | FID counter DR=>79.4
CC(=O)Nc1cccc(C2=CC(c3ccco3)n3ncnc3N2)c1 (centres undefined) | ? | nt | 1.4 | -8.8 | -2.1 | -10.4 | nt | nt
CCCN(C(=O)c1cc(S(=O)(=O)N(C)c2ccc(OCC)cc2)ccc1C)C1CCS(=O)(=O)C1 (centres undefined) | nt | -13.4 | nt | nt | nt | nt | nt | nt
COc1cccc(C2C(C#N)=C(N)OC3=C2C(=O)CC(c2ccco2)C3)c1OCc1ccc(F)cc1 (centres undefined) | 8.7 | 4.1 | 56.8* | 16.1 | 38.6* | -25.7 | 63.9* | -3.4 | FID counter DR=>79.4
Oc1c(Cl)cc(Cl)c2cccnc12 | 18.8 | 10.5 | nt | -5.5 | 1.2 | -0.1 | nt | nt
CCN(CC)S(=O)(=O)c1cc(OC)ccc1N=Nc1ccc(O)c2ncccc12 | 6.6 | -68.5 | nt | 10.5 | 49.5* | -24.0 | 68.0* | -3.1
COc1ccc(OCC(O)CNC(=O)c2sccc2Cl)cc1 (centres undefined) | -13.6 | 17.1 | -2.8 | -5.0 | 44.5* | -2.7 | -8.1 | -0.1
O=C(c1cnc(Cl)c(Cl)c1)N1CCC(Cc2ccccc2)CC1 | 1.2 | 7.7 | 8.7 | -0.2 | 37.1* | -25.9 | 4.4 | -36.3
O=C1S/C(=C\C=C\c2ccco2)C(=O)N1c1ccc(O)cc1 | 88.4 | 7.7 | 51.0* | 2.3 | 129.1* | 23.5 | -2.4 | 10.6
